Assay results taken from ChEMBL document CHEMBL1212913, “Quinazolin-4-one derivatives: A novel class of noncompetitive NR2C/D subunit-selective N-methyl-D-aspartate receptor antagonists” (J Med Chem, 2010).

Assays:
[1] = molecular target: Glutamate NMDA receptor; Grin1/Grin2a (Rattus norvegicus, UniProt P35439+Q00959); assay: Antagonist activity at rat recombinant NR1-NR2A receptor expressed in Xenopus oocytes at holding potential of -40mV by two-electrode voltage-clamp electrophysiology; format: functional, cell-based, Oocyte; settings: read-out: IC50
Sequence of Glutamate NMDA receptor; Grin1/Grin2a (Q00959 whole entry, other chains not shown): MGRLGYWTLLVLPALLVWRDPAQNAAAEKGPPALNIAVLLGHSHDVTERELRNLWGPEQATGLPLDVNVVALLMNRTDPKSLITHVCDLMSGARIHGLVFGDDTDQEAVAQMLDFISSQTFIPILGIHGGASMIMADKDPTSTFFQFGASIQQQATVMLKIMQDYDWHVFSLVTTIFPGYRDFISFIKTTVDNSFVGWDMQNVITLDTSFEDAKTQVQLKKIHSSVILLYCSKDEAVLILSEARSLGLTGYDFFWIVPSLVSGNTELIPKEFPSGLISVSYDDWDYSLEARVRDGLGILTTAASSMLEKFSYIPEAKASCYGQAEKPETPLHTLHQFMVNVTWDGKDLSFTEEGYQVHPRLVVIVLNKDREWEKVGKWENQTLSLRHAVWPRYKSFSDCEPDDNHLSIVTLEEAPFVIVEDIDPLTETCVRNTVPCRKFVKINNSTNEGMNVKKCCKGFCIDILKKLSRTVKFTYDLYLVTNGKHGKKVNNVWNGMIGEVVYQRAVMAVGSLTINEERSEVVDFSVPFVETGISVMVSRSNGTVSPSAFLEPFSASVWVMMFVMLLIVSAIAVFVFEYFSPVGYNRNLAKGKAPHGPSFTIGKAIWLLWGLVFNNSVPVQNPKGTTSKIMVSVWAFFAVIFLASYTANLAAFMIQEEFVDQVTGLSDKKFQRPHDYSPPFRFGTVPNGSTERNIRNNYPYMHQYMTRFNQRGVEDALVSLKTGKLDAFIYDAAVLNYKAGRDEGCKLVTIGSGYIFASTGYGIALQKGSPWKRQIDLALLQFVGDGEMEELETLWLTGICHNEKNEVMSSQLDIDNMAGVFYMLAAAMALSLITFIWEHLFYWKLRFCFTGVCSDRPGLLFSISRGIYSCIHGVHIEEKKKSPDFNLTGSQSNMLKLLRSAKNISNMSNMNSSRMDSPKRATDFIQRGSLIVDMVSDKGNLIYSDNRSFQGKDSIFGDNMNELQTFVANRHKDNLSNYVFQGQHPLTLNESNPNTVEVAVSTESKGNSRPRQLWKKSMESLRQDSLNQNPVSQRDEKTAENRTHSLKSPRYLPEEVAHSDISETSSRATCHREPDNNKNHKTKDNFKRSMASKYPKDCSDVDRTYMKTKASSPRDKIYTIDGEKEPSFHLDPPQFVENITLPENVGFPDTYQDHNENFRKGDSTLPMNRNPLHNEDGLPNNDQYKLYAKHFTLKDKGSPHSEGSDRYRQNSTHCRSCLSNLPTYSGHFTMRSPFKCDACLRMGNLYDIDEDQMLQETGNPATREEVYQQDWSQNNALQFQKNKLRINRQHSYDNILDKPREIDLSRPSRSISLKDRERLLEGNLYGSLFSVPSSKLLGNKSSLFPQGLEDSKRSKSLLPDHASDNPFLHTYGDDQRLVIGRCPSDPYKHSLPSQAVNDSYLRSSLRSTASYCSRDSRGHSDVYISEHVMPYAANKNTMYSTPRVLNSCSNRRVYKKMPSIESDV
Outline: (§1)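 Oocytes expressing rat NR1-1a with NR2A, NR2B, NR2C or NR2D, clamped at −40 mV in Ba2+/HEPES recording solution pH 7.4, 23°C. Current evoked by 100 μM glutamate plus 30 μM glycine. Final DMSO 0.05-0.5%, 5-7 inhibitor concentrations, ≥4 oocytes each. IC50 from Hill fit of normalized mean composite data. […] Some NR2A oocytes given BAPTA-AM or K-BAPTA.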

[2] = molecular target: Ionotropic glutamate receptor NMDA 1/2D (Rattus norvegicus, UniProt P35439+Q62645); assay: Antagonist activity at rat recombinant NR1-NR2D receptor expressed in Xenopus oocytes at holding potential of -40mV by two-electrode voltage-clamp electrophysiology; format: functional, cell-based, Oocyte
Outline: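 Oocytes expressing rat NR1-1a with NR2A, NR2B, NR2C or NR2D, clamped at −40 mV in Ba2+/HEPES recording solution pH 7.4, 23°C. Current evoked by 100 μM glutamate plus 30 μM glycine. Final DMSO 0.05-0.5%, 5-7 inhibitor concentrations, ≥4 oocytes each. IC50 from Hill fit of normalized mean composite data. Some NR2A oocytes given BAPTA-AM or K-BAPTA.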

[3] = species on record: Rattus norvegicus; assay: Selectivity ratio of IC50 for rat recombinant NR1-NR2A receptor to IC50 for rat recombinant NR1-NR2D receptor
Outline: (§2)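 Ratio of fitted IC50 values, either NR2A/NR2D or GluR1/NR2D, from two-electrode voltage-clamp Hill fits in oocytes. Where noted, calculated from IC50 values rounded to the nearest μM.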

[4] = species on record: Rattus norvegicus; assay: Selectivity ratio of IC50 for rat recombinant GLuR1 to IC50 for rat recombinant NR1-NR2D receptor; outline: as §2
[5] = molecular target: Glutamate NMDA receptor; Grin1/Grin2c (Rattus norvegicus, UniProt P35439+Q00961); assay: Antagonist activity at rat recombinant NR1-NR2C receptor expressed in Xenopus oocytes at holding potential of -40mV by two-electrode voltage-clamp electrophysiology; format: functional, cell-based, Oocyte; outline: as §1
Sequence of Glutamate NMDA receptor; Grin1/Grin2c (Q00961 whole entry, other chains not shown): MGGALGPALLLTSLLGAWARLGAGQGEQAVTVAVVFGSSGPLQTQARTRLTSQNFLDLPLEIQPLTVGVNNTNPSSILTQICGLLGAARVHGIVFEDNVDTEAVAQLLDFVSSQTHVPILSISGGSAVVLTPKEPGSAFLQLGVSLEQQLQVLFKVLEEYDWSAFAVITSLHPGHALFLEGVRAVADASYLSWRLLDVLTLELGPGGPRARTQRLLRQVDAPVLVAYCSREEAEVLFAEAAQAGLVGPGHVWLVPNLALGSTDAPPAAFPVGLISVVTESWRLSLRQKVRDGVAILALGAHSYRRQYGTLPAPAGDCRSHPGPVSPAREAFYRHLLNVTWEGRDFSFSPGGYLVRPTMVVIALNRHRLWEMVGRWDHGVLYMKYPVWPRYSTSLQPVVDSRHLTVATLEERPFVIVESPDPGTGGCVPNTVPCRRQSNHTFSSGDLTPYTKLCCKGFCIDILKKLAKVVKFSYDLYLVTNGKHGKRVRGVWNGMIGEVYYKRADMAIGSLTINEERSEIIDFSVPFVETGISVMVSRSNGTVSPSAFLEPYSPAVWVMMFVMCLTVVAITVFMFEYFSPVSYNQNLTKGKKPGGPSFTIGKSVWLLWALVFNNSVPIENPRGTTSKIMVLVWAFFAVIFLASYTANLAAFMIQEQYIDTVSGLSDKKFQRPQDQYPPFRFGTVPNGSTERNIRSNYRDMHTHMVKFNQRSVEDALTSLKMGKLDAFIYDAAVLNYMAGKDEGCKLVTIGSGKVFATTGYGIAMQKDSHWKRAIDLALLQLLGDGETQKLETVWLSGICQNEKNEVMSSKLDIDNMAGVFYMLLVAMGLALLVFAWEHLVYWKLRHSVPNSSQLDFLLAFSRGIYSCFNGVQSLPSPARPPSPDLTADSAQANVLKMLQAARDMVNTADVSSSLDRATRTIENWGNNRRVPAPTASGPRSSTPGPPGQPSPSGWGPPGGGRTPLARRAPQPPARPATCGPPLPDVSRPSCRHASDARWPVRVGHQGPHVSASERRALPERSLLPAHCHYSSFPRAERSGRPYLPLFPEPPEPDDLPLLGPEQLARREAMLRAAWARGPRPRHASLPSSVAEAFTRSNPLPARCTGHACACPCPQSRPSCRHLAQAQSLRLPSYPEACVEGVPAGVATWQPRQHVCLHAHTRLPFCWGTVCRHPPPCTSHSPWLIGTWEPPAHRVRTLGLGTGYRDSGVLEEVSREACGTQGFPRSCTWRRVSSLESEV

[6] = molecular target: Glutamate receptor 1 (Rattus norvegicus, UniProt P19490); assay: Antagonist activity at rat recombinant GLuR1 expressed in Xenopus oocytes assessed as inhibition of glutamate-induced current by two-electrode voltage-clamp electrophysiology; format: functional, cell-based, Oocyte
Sequence of Glutamate receptor 1 (P19490 whole entry, the tested form may be a part): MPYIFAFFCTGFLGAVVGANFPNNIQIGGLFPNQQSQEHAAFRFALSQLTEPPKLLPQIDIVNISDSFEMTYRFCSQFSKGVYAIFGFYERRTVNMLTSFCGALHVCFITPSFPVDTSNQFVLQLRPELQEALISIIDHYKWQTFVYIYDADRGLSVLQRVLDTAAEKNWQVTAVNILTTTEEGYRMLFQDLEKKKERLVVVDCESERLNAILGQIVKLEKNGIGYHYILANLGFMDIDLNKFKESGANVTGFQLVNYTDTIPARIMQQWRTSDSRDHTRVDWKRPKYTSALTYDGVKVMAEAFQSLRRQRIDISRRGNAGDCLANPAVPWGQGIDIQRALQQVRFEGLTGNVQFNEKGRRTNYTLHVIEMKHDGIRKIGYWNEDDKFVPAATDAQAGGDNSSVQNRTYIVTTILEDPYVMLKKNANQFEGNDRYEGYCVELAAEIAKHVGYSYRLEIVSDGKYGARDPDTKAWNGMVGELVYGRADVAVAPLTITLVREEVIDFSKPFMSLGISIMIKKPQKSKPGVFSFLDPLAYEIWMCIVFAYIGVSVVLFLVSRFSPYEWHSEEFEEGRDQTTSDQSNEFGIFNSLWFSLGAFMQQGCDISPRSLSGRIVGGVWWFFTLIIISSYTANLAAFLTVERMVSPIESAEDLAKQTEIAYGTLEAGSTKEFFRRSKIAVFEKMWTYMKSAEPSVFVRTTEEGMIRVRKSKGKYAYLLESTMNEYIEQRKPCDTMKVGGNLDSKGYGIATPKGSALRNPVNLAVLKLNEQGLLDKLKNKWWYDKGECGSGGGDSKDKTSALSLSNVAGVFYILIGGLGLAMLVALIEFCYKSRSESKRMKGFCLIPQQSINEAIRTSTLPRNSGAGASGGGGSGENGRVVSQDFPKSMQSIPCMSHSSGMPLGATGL
Outline: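 Two-electrode voltage clamp at −40 mV on Xenopus oocytes expressing rat GluR1, perfused with 90 NaCl, 1.0 KCl, 0.5 BaCl2, 0.005 EDTA, 10 HEPES (mM), pH 7.4, 23°C; activated by 100 μM glutamate. From 20 mM DMSO stocks, 5-7 concentrations, ≥4 oocytes each. Hill fit to mean composite curves normalized to control, minimum usually fixed at 0. Response >75% at 100 μM reported as >300 μM.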

[7] = molecular target: Glutamate NMDA receptor; Grin1/Grin2b (Rattus norvegicus, UniProt P35439+Q00960); assay: Antagonist activity at rat recombinant NR1-NR2B receptor expressed in Xenopus oocytes at holding potential of -40mV by two-electrode voltage-clamp electrophysiology; format: functional, cell-based, Oocyte; settings: read-out: IC50; outline: as §1
Sequence of Glutamate NMDA receptor; Grin1/Grin2b (Q00960 whole entry, other chains not shown): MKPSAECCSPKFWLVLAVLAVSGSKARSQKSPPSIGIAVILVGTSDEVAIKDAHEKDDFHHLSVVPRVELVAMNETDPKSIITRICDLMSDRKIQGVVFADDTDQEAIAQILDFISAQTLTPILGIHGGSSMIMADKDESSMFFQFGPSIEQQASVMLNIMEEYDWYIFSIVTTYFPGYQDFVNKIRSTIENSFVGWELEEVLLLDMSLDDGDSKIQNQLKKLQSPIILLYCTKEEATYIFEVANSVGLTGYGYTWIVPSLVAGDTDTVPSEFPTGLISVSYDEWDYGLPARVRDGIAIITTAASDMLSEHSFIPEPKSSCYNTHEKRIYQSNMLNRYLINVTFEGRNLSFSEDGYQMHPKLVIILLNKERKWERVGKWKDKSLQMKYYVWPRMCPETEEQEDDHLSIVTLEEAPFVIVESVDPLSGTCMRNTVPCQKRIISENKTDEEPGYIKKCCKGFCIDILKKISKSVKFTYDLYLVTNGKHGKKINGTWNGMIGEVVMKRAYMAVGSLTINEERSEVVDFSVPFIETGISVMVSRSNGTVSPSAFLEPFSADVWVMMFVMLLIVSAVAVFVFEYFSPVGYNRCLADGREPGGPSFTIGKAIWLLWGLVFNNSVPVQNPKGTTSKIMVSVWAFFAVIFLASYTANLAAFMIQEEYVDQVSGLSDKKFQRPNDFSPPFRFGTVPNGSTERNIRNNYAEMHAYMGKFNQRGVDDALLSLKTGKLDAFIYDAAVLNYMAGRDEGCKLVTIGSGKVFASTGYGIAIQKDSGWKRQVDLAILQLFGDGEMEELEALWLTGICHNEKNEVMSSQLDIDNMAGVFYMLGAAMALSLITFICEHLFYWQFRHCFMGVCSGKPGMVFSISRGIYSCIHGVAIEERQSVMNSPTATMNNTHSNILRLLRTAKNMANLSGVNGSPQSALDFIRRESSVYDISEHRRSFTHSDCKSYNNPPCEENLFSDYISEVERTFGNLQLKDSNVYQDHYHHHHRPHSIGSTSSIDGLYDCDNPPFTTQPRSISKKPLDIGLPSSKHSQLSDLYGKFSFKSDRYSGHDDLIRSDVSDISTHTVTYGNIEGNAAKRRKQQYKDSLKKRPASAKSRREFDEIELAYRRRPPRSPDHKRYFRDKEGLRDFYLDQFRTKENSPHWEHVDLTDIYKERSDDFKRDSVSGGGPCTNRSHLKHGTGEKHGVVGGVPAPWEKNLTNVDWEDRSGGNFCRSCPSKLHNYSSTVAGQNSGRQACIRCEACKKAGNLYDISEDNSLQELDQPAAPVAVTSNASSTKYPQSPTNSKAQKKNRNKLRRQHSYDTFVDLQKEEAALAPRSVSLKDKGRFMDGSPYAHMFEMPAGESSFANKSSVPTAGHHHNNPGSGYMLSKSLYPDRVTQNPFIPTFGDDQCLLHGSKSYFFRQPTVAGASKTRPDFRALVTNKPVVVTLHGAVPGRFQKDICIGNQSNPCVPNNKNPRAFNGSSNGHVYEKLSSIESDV

SMILES	IC50 [1] [µM]	IC50 [2] [µM]	Ratio IC50 [3]	Ratio IC50 [4]	IC50 [5] [µM]	IC50 [6] [µM]	IC50 [7] [µM]
O=C(O)c1cccc(-n2c(/C=C/c3cccc([N+](=O)[O-])c3)nc3ccc(I)cc3c2=O)c1	8	1	8	21	2	21	11
O=C(O)c1ccc(-n2c(/C=C/c3cccc4ccccc34)nc3ccccc3c2=O)cc1	25	6	4	14	22	82	68
O=c1c2ccccc2nc(/C=C/c2cccnc2)n1-c1ccccc1	40	35	1	2	140	74	51
COC(=O)c1ccc(-n2c(/C=C/c3cccc([N+](=O)[O-])c3)nc3ccc(OC)cc3c2=O)cc1	218	38	6	4	39	138	46
COc1ccc2cc(/C=C/c3nc4ccccc4c(=O)n3-c3ccc(C(=O)O)cc3)ccc2c1	63	11	6	9	20	103	36
O=c1c2cc(I)ccc2nc(/C=C/c2cccnc2)n1-c1ccccc1	132	108	1	3	> 300	> 300	> 300
O=C(O)c1ccc(-n2c(/C=C/c3cccc([N+](=O)[O-])c3)nc3cc4c(cc3c2=O)OCCO4)cc1		213	1	1	281	> 300	> 300
O=C(O)c1ccc(-n2c(/C=C/c3cccc([N+](=O)[O-])c3)nc3cc(Cl)ccc3c2=O)cc1	32	15	2	3	16	41	52
CN(C)c1ccc(/C=C/c2nc3ccccc3c(=O)n2-c2ccc(C(=O)O)cc2)cc1	> 300	53	> 5	> 5	63	> 300	> 300
O=C(O)c1ccc(-n2c(/C=C/c3cccc([N+](=O)[O-])c3)nc3ccc(O)cc3c2=O)cc1	237	10	24	10	43	96	> 300
O=C(O)c1ccc(-n2c(/C=C/c3cccc([N+](=O)[O-])c3)nc3ccc(/C=C/c4ccccc4)cc3c2=O)cc1	19	4	5	33	4	131	30
O=C(O)c1ccc(-n2c(/C=C/c3cccc([N+](=O)[O-])c3)nc3ccc(Br)cc3c2=O)cc1	17	1	17	8	2	8	13
O=C(O)c1cccc(-n2c(/C=C/c3cccnc3)nc3ccc(I)cc3c2=O)c1	45	4	11	16	7	64	49
COc1cccc(-n2c(/C=C/c3cccnc3)nc3ccc(I)cc3c2=O)c1	> 300		1	1	> 300	> 300	> 300
CSc1ccc(/C=C/c2nc3ccccc3c(=O)n2-c2ccc(C(=O)O)cc2)cc1	211	22	10	11	42	244	79
O=c1c2cc(I)ccc2nc(/C=C/c2cccnc2)n1-c1ccccc1[N+](=O)[O-]	206	5	41	60	19	> 300	105

SMILES	IC50 [1] [µM]	IC50 [2] [µM]	Ratio IC50 [3]	Ratio IC50 [4]	IC50 [5] [µM]	IC50 [6] [µM]	IC50 [7] [µM]
CCCc1ccc2nc(/C=C/c3cccc([N+](=O)[O-])c3)n(-c3ccc(C(=O)O)cc3)c(=O)c2c1	28	4	7	13	3	50	18
COC(=O)c1cccc(/C=C/c2nc3ccc(OC)cc3c(=O)n2-c2ccc(C(=O)O)cc2)c1	80	6	13	7	15	41	39
Cc1ccc2nc(/C=C/c3cccc([N+](=O)[O-])c3)n(-c3ccc(C(=O)O)cc3)c(=O)c2c1	12	2	6	14	5	27	15
O=C(O)c1ccc(-n2c(/C=C/c3cccc([N+](=O)[O-])c3)nc3cc4ccccc4cc3c2=O)cc1	11	2	6	2	2	4	5
COc1cccc(/C=C/c2nc3ccc(OC)cc3c(=O)n2-c2ccc(C(=O)O)cc2)c1	73	9	8	24	18	220	109
Cc1ccc2nc(/C=C/c3ccccc3)n(-c3ccc(C(=O)O)cc3)c(=O)c2c1	39	26	2	1	22	21	25
O=C(O)c1ccc(-n2c(/C=C/c3ccccc3)nc3ccc(I)cc3c2=O)cc1	53	4	13	6	13	23	66
CC(C)c1ccc2nc(/C=C/c3cccc([N+](=O)[O-])c3)n(-c3ccc(C(=O)O)cc3)c(=O)c2c1	101	7	14	29	6	200	98
O=C(O)c1ccc(-n2c(/C=C/c3cccc([N+](=O)[O-])c3)nc3ccc(-c4cccs4)cc3c2=O)cc1	157	3	52	93	5	280	129
O=C(O)c1ccc(-n2c(/C=C/c3ccc(N4CCOCC4)cc3)nc3ccccc3c2=O)cc1	> 300	171	1	1	284	> 300	122
O=c1c2cc(I)ccc2nc(/C=C/c2cccnc2)n1-c1ccc([N+](=O)[O-])cc1	> 300	218	1	1	204	> 300	> 300
COc1ccc2nc(/C=C/c3cccc([N+](=O)[O-])c3)n(-c3ccc(C(=O)O)cc3)c(=O)c2c1	229	3	76	> 100	6	> 300	> 300
O=C(O)c1ccc(-n2c(/C=C/c3cccc(C(F)(F)F)c3)nc3ccccc3c2=O)cc1	13	12	1	2		22	26
Cc1ccccc1/C=C/c1nc2ccccc2c(=O)n1-c1ccc(C(=O)O)cc1	86	81	1	1		62	93
O=C(O)c1ccc(-n2c(/C=C/c3cccc(O)c3)nc3ccccc3c2=O)cc1	52	17	3	1		24	30
